# Source: PubChem
# Rev-erbA mod: modulators of Rev-erb alpha DNA binding, primary screen, biochemical, FITC-DNA, fluorescence polarization, uHTS; Nuclear receptor subfamily 1 group D member 1 (Homo sapiens), P20393; Rev-erbα–FITC-DNA binding, 90 min; activity, % at 10 µM; 370,000 compounds, 0.79% hits; AID 1259318, 2017;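 active = activity above about 14%, limit read from the data; passing the limit was not always enough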;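 also: 0% = DMSO wells with 35 nM protein and 100% = DMSO wells with 750 nM protein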
# Target sequence (P20393 whole entry, looked up): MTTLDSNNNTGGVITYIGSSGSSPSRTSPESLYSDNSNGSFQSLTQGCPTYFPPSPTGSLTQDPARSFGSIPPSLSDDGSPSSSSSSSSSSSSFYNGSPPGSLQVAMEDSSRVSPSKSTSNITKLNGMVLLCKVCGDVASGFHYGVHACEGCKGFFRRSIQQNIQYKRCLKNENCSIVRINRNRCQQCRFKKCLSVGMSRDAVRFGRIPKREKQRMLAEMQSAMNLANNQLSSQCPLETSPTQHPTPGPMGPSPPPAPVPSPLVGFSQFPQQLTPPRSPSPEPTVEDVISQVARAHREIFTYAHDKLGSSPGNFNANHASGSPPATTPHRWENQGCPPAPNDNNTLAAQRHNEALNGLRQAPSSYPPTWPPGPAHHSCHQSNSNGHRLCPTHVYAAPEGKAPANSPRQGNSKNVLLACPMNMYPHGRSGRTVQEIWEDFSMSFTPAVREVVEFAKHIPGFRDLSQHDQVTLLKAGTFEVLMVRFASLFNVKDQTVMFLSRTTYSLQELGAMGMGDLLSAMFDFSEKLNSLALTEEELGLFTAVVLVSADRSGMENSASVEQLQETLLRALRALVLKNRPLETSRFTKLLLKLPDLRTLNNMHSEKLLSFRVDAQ
# NR2E3 ag-1: NR2E3 agonists in two-hybrid cells, primary screen, cell-based, luminescence, CHO-S, Gal4-NCOR/VP16-NR2E3. luciferase. AID 602229, 2012. Photoreceptor-specific nuclear receptor (Homo sapiens), Q9Y5X4. inhibition of corepressor binding, % at 3.98 µM. 360,000 compounds, 0.35% hits;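 active = inhibition above the mean of all tested compounds plus 3 SD, cut at about 70% in these data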;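 also: 0% = DMSO with NR2E3 transfected cells and 100% = cells lacking NR2E3 construct; higher means lower luciferase signal from less NR2E3 corepressor binding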
# rCAG binder: binders of r(CAG) RNA repeats, primary screen, biochemical, fluorescence. 370,000 compounds, 1.3% hits. r(CAG) RNA repeat, TO-PRO-1 dye displacement fluorescence. inhibition, % at 3 µM;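 active = inhibition above the plate cutoff, the mean of all test compounds on that plate plus 3 SD, cut at about 35% in these data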;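 also: 0% = DMSO alone and 100% = 100 µM mitoxantrone as full dye displacement; higher means more dye released from RNA so lower well fluorescence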
# PG9 Ab binder: binders of HIV-1 gp120 antibody PG9, primary screen, biochemical, TR-FRET; HIV-1 gp120 / PG9 antibody interaction; AID 624416, 2012; inhibition, % at 6.7 µM; TR-FRET gp120-PG9 antibody binding; 360,000 compounds, 0.43% hits; in the data active = inhibition above about 8.5%
# NR2E3 ag-2: inhibitors of NR2E3-RetCOR corepressor binding, primary screen, NR2E3 agonist project, biochemical, TR-FRET, GST-NR2E3, biotin-RetCOR. 1536-well. inhibition of corepressor binding, % at 4.78 µM. 320,000 compounds, 0.12% hits. AID 2300, 2010;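 active = percent inhibition above the cutoff of mean plus 3 SD of all tested compounds, set per screening campaign, cut at about 20% in these data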;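 also: 0% = DMSO wells and 100% = biotin wells as full block of FRET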
#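 System: GST-NR2E3 and biotin-RetCOR proteins; probe or stimulus: 7 nM biotin-RetCOR; doses: compound at 4.8 µM, single dose; schedule: Compound–protein incubation for 5 h at 4 °C; detection: time-resolved FRET; read-out: percent inhibition; controls: biotin wells as high control, 0.6% DMSO wells as low control; format: 1536-well plates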
# rCAG bind conf: small molecules binding CAG repeat RNA – biochemical, fluorescence, confirmation; shares compounds with rCAG binder; inhibition, % at 3 µM; 4,300 compounds, 70% hits; r(CAG) RNA repeat, TO-PRO-1 dye displacement fluorescence;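 active = inhibition above a per-plate cutoff, the mean inhibition of sample wells plus 3 SD, cut at about 35% in these data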;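 also: loss of TO-PRO-1 fluorescence as compound displaces dye from 1x1 AA loop RNA; 0% = DMSO only wells and 100% = 100 µM mitoxantrone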
# dCAG dye counter: displacement of TO-PRO-1 from CAG DNA duplex, counter-screen for rCAG RNA repeat binder project, biochemical, fluorescence, TO-PRO-1 dye, d(CAG) DNA oligo; d(CAG) DNA oligo TO-PRO-1 dye displacement; shares compounds with rCAG binder; AID 652068, 2013; 4,300 compounds, 94% hits; inhibition, % at 3 µM;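 active = inhibition above its plate's cutoff, the mean test-well inhibition plus 3 SD, cut at about 4.8% in these data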;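 also: 0% = DNA dye mix with DMSO and 100% = 100 µM mitoxantrone; hits displace the dye from DNA and so lower well fluorescence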
# Active calls of the source: *; . = no result shown. Compounds with a hit are over-represented: about 2.6% of the library has one in this group of screens.
SMILES,Rev-erbA mod,NR2E3 ag-1,rCAG binder,PG9 Ab binder,NR2E3 ag-2,rCAG bind conf,dCAG dye counter
O=C(O)c1cccc(C(=O)c2cccc3ccccc23)c1,-1.5,5.3,4.6,1.2,1.9,.,.
COc1ccccc1/C=C1/C(=O)N(c2ccccc2)N=C1C,2.5,2.1,31.4,-0.7,0.4,.,.
O=C1CC(Nc2ccc(N3CCOCC3)cc2)C(=O)N1Cc1ccccc1 (stereo not given),2.7,-3.1,34.6*,-4.2,-3.1,7.6,6.9*
CC(=O)n1cc(C2CC(=O)OC3=C2CC(=O)C(C)(C)C3)c2ccccc21 (stereo not given),-6.1,-21.6,1.1,-0.8,.,.,.
Cc1ccc2c(c1)c1c3n2CC(=C2C(=O)OC(C)(C)OC2=O)NC3CCC1 (stereo not given),-3.5,-6.8,46.7*,-2.8,-0.8,34.2,18.4*
N=C1/C(=C\c2ccc(-c3cccc(Cl)c3)o2)C(=O)N=C2SC=C(c3ccccc3)N12,3.2,-16.7,64.6*,-0.6,1.0,65.9*,41.0*
COc1ccccc1N(Cc1ccccc1)S(=O)(=O)c1cc(C(=O)O)ccc1Cl,-0.1,-13.8,65.0*,-1.7,1.3,46.9*,12.6*
CC(C)CS(=O)(=O)C1=NN2C(=N)/C(=C\c3ccc(OC(=O)c4ccco4)cc3)C(=O)N=C2S1,-5.4,-31.6,80.6*,-0.7,4.0,86.8*,66.2*
CCOC(=O)[C@H](CCc1ccccc1)N[C@H]1CCCN2CCC[C@@H](C(=O)O)N2C1=O,6.0,.,.,.,.,.,.
O=C(OCC(=O)c1ccc[nH]1)c1ccc(S(=O)(=O)C(F)F)cc1,7.9,11.8,1.2,0.0,.,.,.
C[C@@H]1CN([C@H](C)CO)C(=O)c2cc(Br)cnc2O[C@H]1CN(C)C(=O)Nc1ccccc1F,-0.4,4.3,1.5,0.2,.,.,.
Cc1ccc(N2CCN(S(=O)(=O)c3c(C)nc4sccn4c3=O)CC2C)cc1 (stereo not given),7.1,12.8,2.5,-0.2,.,.,.
CCOc1ccc(NC(=O)CN2C(=O)c3cccc4cccc2c34)cc1,9.8,.,0.4,1.2,.,.,.
O=c1[nH]n2c(=O)c3c([nH]c2c1N=Nc1cccc(Cl)c1)CCCC3,-4.0,1.5,75.0*,-4.6,0.6,85.0*,47.8*
O=C(NNC(=S)NC1CCCCC1)c1cccc(S(=O)(=O)Nc2ccccc2Cl)c1,0.8,-6.1,56.3*,-1.3,1.8,50.6*,19.3*
O=C(N[C@@H](Cc1c[nH]c2ccccc12)C(=O)O)C1CCN(S(=O)(=O)c2ccc(Cl)cc2)CC1,-1.3,-4.2,34.6*,-1.1,-1.0,29.3,8.2*
O=C(O)c1ccc(N/N=C/c2cn(Cc3ccccc3F)c3ccccc23)cc1,-4.9,-50.0,77.8*,-1.3,0.4,80.5*,45.0*
Cc1ccc(C(=O)Nc2cccc([N+](=O)[O-])c2)cc1S(=O)(=O)Nc1ccc(NC(=O)c2ccccc2)cc1,1.6,-1.7,54.7*,-0.8,-0.8,41.3*,21.2*
COc1cccc(Nc2nc3ccccc3nc2NS(=O)(=O)c2cccs2)c1,-0.8,31.9,73.6*,-0.5,-0.5,87.5*,59.5*
Cc1cc2c(cc1S(=O)(=O)N1CCN(c3cccc(C(F)(F)F)c3)CC1)OCC(=O)N2,4.5,-26.3,3.5,-1.3,2.1,.,.
O=C1[C@H](CCC(O)c2ccc(F)cc2)[C@@H](c2ccc(O)cc2)N1c1ccc(F)cc1 (stereo not given in full),-0.1,.,.,.,.,.,.
